Calls of active or inactive are those of the source. The rule behind the calls is not given here.
Tests used:
Cholinesterase [1] = biological target: T1, Cholinesterase (Equus caballus, UniProt P81908); assay: Inhibition of horse serum BChE pretreated for 20 mins followed by butyrylthiocholine iodide substrate addition measured for 5 mins by Ellman's method
[2] = biological target: Cholinesterase (Equus caballus) (UniProt P81908); assay: Inhibition of horse serum BChE at 10 uM pretreated for 20 mins followed by butyrylthiocholine iodide substrate addition measured for 5 mins by Ellman's method relative to control
Sequence of Cholinesterase (Equus caballus) (P81908 whole entry): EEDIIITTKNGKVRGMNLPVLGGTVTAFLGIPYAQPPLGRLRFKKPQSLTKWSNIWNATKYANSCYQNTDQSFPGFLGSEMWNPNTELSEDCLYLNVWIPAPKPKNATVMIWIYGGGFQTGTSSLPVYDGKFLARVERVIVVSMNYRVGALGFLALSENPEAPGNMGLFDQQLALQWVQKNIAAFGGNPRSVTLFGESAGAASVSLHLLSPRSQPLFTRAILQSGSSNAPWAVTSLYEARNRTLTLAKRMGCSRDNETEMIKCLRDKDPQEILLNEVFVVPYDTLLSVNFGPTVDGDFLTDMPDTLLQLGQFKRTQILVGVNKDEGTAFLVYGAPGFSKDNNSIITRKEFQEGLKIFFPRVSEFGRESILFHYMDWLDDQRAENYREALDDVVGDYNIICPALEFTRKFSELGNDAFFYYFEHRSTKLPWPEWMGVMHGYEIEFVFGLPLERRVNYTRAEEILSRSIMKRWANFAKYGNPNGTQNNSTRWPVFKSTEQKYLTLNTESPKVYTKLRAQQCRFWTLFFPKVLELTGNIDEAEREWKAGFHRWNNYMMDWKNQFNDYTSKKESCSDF
In short: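 Ellman colorimetric assay. BChE (0.9 U/mL stock in 0.1 M PB pH 8.0) with DTNB (3.3 mM stock in pH 7.0 PB plus NaHCO₃) and inhibitor (1×10^-4 to 1×10^-9 M, five to seven concentrations; or single 10 µM point) preincubated 20 min at 25 °C. Butyrylthiocholine iodide (0.05 mM stock) then added and absorbance read at 412 nm for 5.0 min. IC50 from nonlinear regression of log response curves, mean of ≥3 independent runs.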

Acetylcholinesterase [3] = biological target: Acetylcholinesterase (Electrophorus electricus, UniProt O42275); assay: Inhibition of electric eel AChE pretreated for 20 mins followed by acetylthiocholine iodide substrate addition measured for 5 mins by Ellman's method
Sequence of Acetylcholinesterase (Electrophorus electricus, UniProt O42275) (O42275 whole entry): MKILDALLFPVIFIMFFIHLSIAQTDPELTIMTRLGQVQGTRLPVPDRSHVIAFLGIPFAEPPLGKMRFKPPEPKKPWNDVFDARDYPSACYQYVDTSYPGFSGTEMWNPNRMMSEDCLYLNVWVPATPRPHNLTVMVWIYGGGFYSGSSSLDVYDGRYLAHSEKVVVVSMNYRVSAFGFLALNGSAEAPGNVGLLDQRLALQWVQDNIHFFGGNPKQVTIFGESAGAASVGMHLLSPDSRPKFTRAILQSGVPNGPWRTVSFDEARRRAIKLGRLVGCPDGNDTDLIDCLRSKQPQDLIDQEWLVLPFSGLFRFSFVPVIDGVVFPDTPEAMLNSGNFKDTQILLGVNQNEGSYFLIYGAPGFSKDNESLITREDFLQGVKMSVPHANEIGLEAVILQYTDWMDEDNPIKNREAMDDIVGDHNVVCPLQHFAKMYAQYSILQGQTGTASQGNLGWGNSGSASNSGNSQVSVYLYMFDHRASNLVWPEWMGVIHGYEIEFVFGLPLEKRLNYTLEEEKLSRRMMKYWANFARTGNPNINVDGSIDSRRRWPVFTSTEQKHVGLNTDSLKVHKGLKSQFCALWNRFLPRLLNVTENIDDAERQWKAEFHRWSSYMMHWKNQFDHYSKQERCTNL

[4] = Cytotoxicity against human MCF7 cells assessed as growth inhibition measured after 48 hrs by MTT assay; format: toxicity, cell-based
In short: (§1)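 Cells kept in DMEM with 10% FBS, 2 mM L-glutamine, penicillin/streptomycin, 37 °C, 5% CO₂. Seeded ~5,000 cells/well, 1 day, then exposed to compound at 0.1-500 µM for 48 h. MTT 0.5% (w/v) added for 4 h, formazan dissolved in DMSO/ethanol 1:1, absorbance read. Triplicates, as % of untreated control. GI50 from concentration-response curves.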

[5] = Neurotoxicity against human U87 cells assessed as growth inhibition measured after 48 hrs by MTT assay; format: toxicity, cell-based, U-87MG ATCC; in short: as §1
[6] = Hepatotoxicity against human HepG2 cells assessed as growth inhibition measured after 48 hrs by MTT assay; format: toxicity, cell-based; in short: as §1
Acetylcholinesterase [7] = biological target: T2, Acetylcholinesterase (Homo sapiens, UniProt P22303); assay: Inhibition of human AChE at 10 uM pretreated for 20 mins followed by acetylthiocholine iodide substrate addition measured for 5 mins by Ellman's method relative to control
T2 sequence (P22303 whole entry): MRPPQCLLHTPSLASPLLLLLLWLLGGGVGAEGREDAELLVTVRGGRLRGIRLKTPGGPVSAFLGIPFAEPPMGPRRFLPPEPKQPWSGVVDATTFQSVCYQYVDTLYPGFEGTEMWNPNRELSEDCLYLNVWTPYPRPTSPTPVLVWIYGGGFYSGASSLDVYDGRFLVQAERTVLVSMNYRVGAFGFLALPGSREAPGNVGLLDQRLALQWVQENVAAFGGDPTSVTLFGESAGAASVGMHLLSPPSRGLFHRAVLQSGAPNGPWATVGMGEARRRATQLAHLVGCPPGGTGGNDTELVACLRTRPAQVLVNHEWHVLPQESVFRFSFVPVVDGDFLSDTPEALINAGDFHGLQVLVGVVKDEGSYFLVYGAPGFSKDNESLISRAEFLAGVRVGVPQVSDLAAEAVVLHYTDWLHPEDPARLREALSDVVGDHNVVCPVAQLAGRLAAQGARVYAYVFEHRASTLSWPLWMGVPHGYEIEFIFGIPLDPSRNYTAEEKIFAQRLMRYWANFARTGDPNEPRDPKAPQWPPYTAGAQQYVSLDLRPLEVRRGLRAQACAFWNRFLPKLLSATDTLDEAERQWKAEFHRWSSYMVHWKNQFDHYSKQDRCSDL
In short: (§2)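 Ellman colorimetric assay with DTNB (3.3 mM stock, pH 7.0 PB). Test compound (five to seven concentrations, 1×10^-4 to 1×10^-9 M; or single 10 µM point) preincubated with enzyme 20 min at 25 °C in 0.1 M PB pH 8.0. Rate followed at 412 nm for 5.0 min after adding thiocholine substrate (0.05 mM). IC50 by nonlinear regression, mean of ≥3 independent determinations.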

Cholinesterase [8] = biological target: T1, Cholinesterase; assay: Competitive inhibition of horse serum BChE in presence of varying levels of butyrylthiocholine iodide substrate by Lineweaver-burk plot method
In short: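 Lineweaver-Burk fit (1/v vs 1/[S]) using fixed enzyme at 0.09 U×mL^-1, substrate varied 25−250 µM, run without inhibitor and with inhibitor at four concentrations spanning 0.5-5.0 nM.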

Cholinesterase [9] = biological target: Cholinesterase (Homo sapiens, UniProt P06276); assay: Inhibition of human BChE pretreated for 20 mins followed by butyrylthiocholine iodide substrate addition measured for 5 mins by Ellman's method; in short: as §2
Sequence of Cholinesterase (Homo sapiens, UniProt P06276) (P06276 whole entry): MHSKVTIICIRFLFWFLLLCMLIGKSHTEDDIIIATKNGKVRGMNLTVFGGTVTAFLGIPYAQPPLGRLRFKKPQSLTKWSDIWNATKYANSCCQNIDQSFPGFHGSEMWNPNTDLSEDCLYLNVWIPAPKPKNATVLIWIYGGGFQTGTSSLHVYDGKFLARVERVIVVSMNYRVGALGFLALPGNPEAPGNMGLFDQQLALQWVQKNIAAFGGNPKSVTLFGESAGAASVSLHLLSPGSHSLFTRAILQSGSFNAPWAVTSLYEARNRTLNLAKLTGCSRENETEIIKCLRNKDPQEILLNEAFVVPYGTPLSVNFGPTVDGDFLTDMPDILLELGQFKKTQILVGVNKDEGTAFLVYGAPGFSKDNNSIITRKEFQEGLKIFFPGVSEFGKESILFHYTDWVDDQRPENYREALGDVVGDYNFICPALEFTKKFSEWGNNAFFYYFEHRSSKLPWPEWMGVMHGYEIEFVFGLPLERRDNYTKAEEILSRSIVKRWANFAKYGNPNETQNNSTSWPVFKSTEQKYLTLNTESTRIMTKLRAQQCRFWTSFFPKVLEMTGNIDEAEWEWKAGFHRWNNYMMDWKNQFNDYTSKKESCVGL

[10] = Neurotoxicity against human SH-SY5Y cells assessed as growth inhibition measured after 48 hrs by MTT assay; format: toxicity, cell-based; conditions: for GI50 at 48 h: SH-SY5Y cells; for growth inhibition (GI): sh-sy5y, 48 h
In short: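 SH-SY5Y grown in DMEM/10% FBS, then treated in reduced-serum (2% FBS) medium. Compounds from 20 mM DMSO stock, tested at 0.1-1000 µM for 48 h after 1-day attachment at ~5,000 cells/well. MTT 4 h, DMSO/ethanol solubilization, absorbance. Triplicate wells, % of untreated control. GI50 from dose-response.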

[11] = Neuroprotective activity against NMDA-induced toxicity in human SH-SY5Y cells assessed as cell viability at 0.5 uM incubated for 48 hrs by MTT assay relative to control; format: functional; conditions: read-out: Activity
In short: (§3)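 SH-SY5Y in DMEM with 2% FBS, seeded ~5,000 cells/well and grown 1 day. Co-exposed 48 h at 37 °C to NMDA (250 µM final) plus test compound. MTT (0.5% w/v) added for 4 h, formazan dissolved in DMSO/ethanol 1:1, absorbance read. Triplicates as % of untreated control, mean ± SEM; one-way ANOVA with Dunnett's test.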

Acetylcholinesterase [12] = biological target: T2, Acetylcholinesterase; assay: Inhibition of human AChE pretreated for 20 mins followed by acetylthiocholine iodide substrate addition measured for 5 mins by Ellman's method; in short: as §2
[13] = Neuroprotective activity against NMDA-induced toxicity in human SH-SY5Y cells assessed as cell viability at 5 uM incubated for 48 hrs by MTT assay relative to control; format: functional; conditions: read-out: Activity; in short: as §3
SH-SY5Y = assay: Neuroprotective activity against NMDA-induced toxicity in human SH-SY5Y cells assessed as increase in cell viability at 0.5 uM incubated for 48 hrs by MTT assay; format: functional, cell-based
In short: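 SH-SY5Y at ~5,000 cells/well in reduced-serum (2% FBS) medium co-exposed 48 h at 37 °C to NMDA (250 µM final) and compound. Viability by MTT, as % of NMDA-untreated cells. Mean ± SEM; one-way ANOVA with Dunnett's test, P < 0.05 significant.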

Cholinesterase [14] = biological target: T1, Cholinesterase; assay: Stability assessed as horse serum BChE mediated compound hydrolysis at 300 x 10^-6M at pH 8 measured every 5 mins for 1 hr by UV-Vis spectra analysis; format: ADME; conditions: buffer, pH 8, 1 h, 300 µM
Cholinesterase [15] = biological target: T1, Cholinesterase; assay: Stability assessed as horse serum BChE mediated compound hydrolysis at 300 x 10^-7M at pH 8 measured every 5 mins for 1 hr by UV-Vis spectra analysis; format: ADME; conditions: buffer, pH 8, 1 h, 30 µM

T1 sequence (P81908 whole entry): as the sequence (P81908 whole entry) above

## O=C1NCCCc2c1c1ccccc1n2CCc1ccc(Cl)cc1
Cholinesterase [1]
  IC50: 1.9 µM

## CN1CCCc2c(c3ccccc3n2CCc2ccccc2)C1=O
[2]
  inhibition: 10%
Acetylcholinesterase [3]
  IC50: 44.8 µM

## CCOC(=O)NCCCn1c2c(c3ccccc31)C(=O)NCCC2
Cholinesterase [1]
  IC50: 15 µM
Acetylcholinesterase [3]
  IC50: 110 µM

## O=c1[nH]cc(F)c(=O)[nH]1 [FLUOROURACIL]
[4]
  GI50 at 48 h: 4.5 µM
[5]
  GI50 at 48 h: 13 µM
[6]
  GI50 at 48 h: 7 µM

## O=C1NCCCc2c1c1ccccc1n2CCc1cccc(F)c1
[4]
  GI50 at 48 h: 162 µM
Acetylcholinesterase [7]
  inhibition: 6%
Cholinesterase [8]
  Ki: 0.0007 µM
Cholinesterase [1]
  IC50: 0.0015 µM
[5]
  GI50 at 48 h: 162 µM
Cholinesterase [9]
  IC50: 0.0018 µM
[6]
  GI50 at 48 h: 159 µM
[10]
  GI50 at 48 h: 2.61 µM
  growth inhibition (GI): Dose-dependent effect
[11]
  viability at 0.5 µM: 70%

## CCOC(=O)CCCn1c2c(c3ccccc31)C(=O)NCCC2
Cholinesterase [1]
  IC50: 25.7 µM
Acetylcholinesterase [3]
  IC50: 60 µM

## Cc1ccc(CCn2c3c(c4ccccc42)C(=O)NCCC3)cc1
Cholinesterase [1]
  IC50: 68.2 µM

## O=C1NCCCc2c1c1ccccc1n2CCc1ccc(F)cc1
[4]
  GI50 at 48 h: > 500 µM
Acetylcholinesterase [12]
  IC50: 10 µM
Cholinesterase [1]
  IC50: 0.23 µM
[13]
  viability at 5 µM: 76.6%
[5]
  GI50 at 48 h: > 500 µM
Cholinesterase [9]
  IC50: 5 µM
[6]
  GI50 at 48 h: 230 µM
[10]
  GI50 at 48 h: 251 µM
  growth inhibition (GI): Dose-dependent effect

## CC(C)CCn1c2c(c3ccccc31)C(=O)NCCC2
Cholinesterase [1]
  IC50: 22.3 µM
Acetylcholinesterase [3]
  IC50: 100 µM

## O/N=C1\CCCc2c1c1ccccc1n2CCc1ccccc1
[2]
  inhibition: 5%

## Cl.c1ccc(CCn2c3c(c4ccccc42)CNCCC3)cc1
[4]
  GI50 at 48 h: 28 µM
Cholinesterase [1]
  IC50: 1.14 µM
[5]
  GI50 at 48 h: 41 µM
[6]
  GI50 at 48 h: 25 µM
[10]
  GI50 at 48 h: 5.6 µM
  growth inhibition (GI): Dose-dependent effect
[11]
  viability at 0.5 µM: 76%

## CC12CC3CC(C)(C1)CC(N)(C3)C2 [MEMANTINE]
[13]
  viability at 5 µM: 68%
[10]
  GI50 at 48 h: 145 µM
  growth inhibition (GI): Dose-dependent effect

## CCCNC(=O)c1cn(CCc2ccccc2)c2ccccc12
Cholinesterase [1]
  IC50: 12.6 µM
Acetylcholinesterase [3]
  IC50: 10.3 µM

## O=C1NCCCc2c1c1cc(F)ccc1n2CCc1ccccc1
Cholinesterase [1]
  IC50: 0.028 µM

## O=C1NCCCc2c1c1ccccc1n2CCc1ccccc1
[4]
  GI50 at 48 h: 170 µM
Acetylcholinesterase [12]
  IC50: 12.6 µM
SH-SY5Y
  Activity: Active
Cholinesterase [14]
  Stability: Stable
Cholinesterase [1]
  IC50: 0.024 µM
[13]
  viability at 5 µM: 76.9%
[5]
  GI50 at 48 h: 288 µM
Cholinesterase [9]
  IC50: 0.013 µM
[6]
  GI50 at 48 h: 120 µM
[10]
  GI50 at 48 h: 138 µM
  growth inhibition (GI): Dose-dependent effect
Acetylcholinesterase [3]
  IC50: 20 µM

## O=C1NCCCc2c1c1ccccc1n2CCc1cccc(Cl)c1
Cholinesterase [1]
  IC50: 0.065 µM

## O=C1NCCCc2c1c1ccccc1n2CCCc1ccccc1
[2]
  inhibition: 20%

## O=C1NCCCc2c1c1ccccc1n2Cc1ccccc1
[2]
  inhibition: 25%

## CC(=O)OCCCCn1c2c(c3ccccc31)C(=O)NCCC2
Cholinesterase [1]
  IC50: 10.7 µM

## O=C1CCCc2c(c3ccccc3n2CCc2ccccc2)N1
[2]
  inhibition: 25%
Cholinesterase [15]
  Stability: Stable

## O=C1CCCc2c1c1ccccc1n2CCc1ccccc1
Cholinesterase [1]
  IC50: 10 µM
Acetylcholinesterase [3]
  IC50: 10 µM
